Experimental data collected from several papers.

SMILES | test | system | conditions | half-life [h]
COCCOC(=O)C1=C(C)NC(C)=C(C(=O)OC(C)C)C1c1cccc([N+](=O)[O-])c1 (stereo not shown) | – | male Sprague-Dawley rat, plasma | oral, 12 mg/kg | 7.5
CCc1cc(C(=O)NC)c2nccc(N3CCc4c(cc(Cn5ccnc5)cc4-c4cn(C)nc4C(F)(F)F)C3=O)c2c1 | – | male Sprague-Dawley rat, plasma | oral, 100 mg/kg, single dose | 3.9
C=CC(=O)Nc1cc(Nc2nccc(Nc3cc(Cl)c(F)cc3C(C)(C)O)n2)c(OC)cc1N1CC[C@@H](N(C)C)C1 | – | Wistar rat, plasma | intravenous, 3 mg/kg | 6.37
COc1cc2c3c(n(CCCN4CCOCC4)c(=O)c2cc1OC)-c1cc2c(cc1C3=O)OCO2 | – | male Fischer 344 rat, plasma | intravenous, 24 mg/m², single dose | 3.6
N#Cc1ccc(Nc2nc(N)cc(Oc3c(F)cc(-c4ccc(C#N)cc4)cc3F)n2)cc1 | – | Sprague-Dawley rat, plasma | oral, 5 mg/kg | 3.31
O=C(Nc1cc(F)c(F)c(F)c1)c1ccc(F)c(S(=O)(=O)NCc2cccc(B(O)O)c2)c1 | – | male Sprague-Dawley rat, plasma | oral, 20 mg/kg | 1.08
O=C(O)/C=C/c1ccc(O)c(O)c1 | HPLC | Wistar rat, plasma | oral | 0.33
COc1ccc2c(=O)n(C)c(-c3ccccc3)nc2c1 | – | male Sprague-Dawley rat, plasma | intravenous, 2 mg/kg | 0.83
COc1nc(-c2cc(C)c(N[C@@H](C)c3cc(F)cc(F)c3)nn2)ccc1-n1cnc(C)c1 | – | male Sprague-Dawley rat, plasma | intravenous, 1 mg/kg, single dose | 3.1
N#Cc1[nH]nnc1-c1cc(Cl)cc(/C=C/c2cccc(C(F)(F)F)c2)c1 | – | male Sprague-Dawley rat, plasma | oral, 10 mg/kg | 2.9
COc1ccc2c(Cc3ccccc3F)c3[n+](cc2c1OC)CCc1cc2c(cc1-3)OCO2.[Br-] | – | rat, plasma | intravenous, 5 mg/kg | 1.61
CCc1cc(OC)c2nccc(N3CCc4c(cc(Cn5ccnc5)cc4-c4cn(C)nc4C(F)(F)F)C3=O)c2c1 | – | male Sprague-Dawley rat, plasma | intravenous, 3 mg/kg | 1
Cc1cnc(N2CC3(CCOCC3)C2)c(C(=O)Nc2ccc(C(=O)N3CCc4cc(C(=O)Nc5c(C)cccc5F)sc4-c4ccccc43)cc2)c1 | – | rat, plasma | intravenous, 0.1 mg/kg, single dose | ~2.3
COc1ccc2c(Cc3ccccc3F)c3n(c(=O)c2c1OC)CCc1cc2c(cc1-3)OCO2 | – | rat, plasma | intravenous, 5 mg/kg | 3.07
CC(C)(O)[C@H]1CC[C@H](Nc2ccc3ncc(-c4cccc(C(F)(F)F)c4)n3n2)CC1 | – | female Sprague-Dawley rat, plasma | oral, 40 mg/kg | 4.1
Cc1noc(-c2cc3cc(-c4nc(C(=O)NCc5ccncc5)[nH]c4C)ccc3[nH]2)n1 | – | Sprague-Dawley rat, plasma | intravenous, 1 mg/kg | 1.8
Cc1c(-c2ccccc2)cccc1N1C(=O)c2cc(CN[C@H](C(=O)O)C(C)O)c(OCc3cccc(C#N)c3)cc2C1=O (stereo partly shown) | – | Sprague-Dawley rat, plasma | intravenous, 5 mg/kg | 6.44
Oc1c(-n2ccnn2)cnn1-c1cc(N2CCOCC2)ncn1 | – | male rat, plasma | oral, 5 mg/kg | 3
Oc1c(Br)cc(Cl)c2cccnc12 | – | Sprague-Dawley rat, plasma | subcutaneous, 10 mg/kg | 5.6
O=C(Nc1ccc(C(F)(F)F)cc1)N1CCC(Cc2cccc(Oc3ccc(C(F)(F)F)cn3)c2)CC1 | – | male Sprague-Dawley rat, blood | oral, 1 mg/kg | 7.2
N#Cc1[nH]nnc1-c1csc(-c2ccc(Cl)cc2)n1 | – | male Sprague-Dawley rat, plasma | oral, 10 mg/kg | 2.9
CCOC(=O)[C@@]12C[C@@H]1[C@@H](n1ccc3c(NC)nc(C#Cc4ccc(Cl)s4)nc31)[C@H](O)[C@@H]2O | – | male Sprague-Dawley rat, plasma | intravenous, 0.5 mg/kg | 1.31
CNCc1cc(-c2ccccc2F)n(S(=O)(=O)c2cccnc2)c1 | – | Sprague-Dawley rat, plasma | oral, 10 mg/kg | 1.29
CC[C@H](C)[C@H](NC(=O)[C@H](Cc1ccccc1)NC(=O)[C@H](CCC(=O)O)NC(=O)[C@H](CCCNC(=N)N)NC(=O)[C@H](C)NC(=O)[C@H](C)NC(=O)[C@H](CCC(N)=O)NC(=O)[C@H](CCC(=O)O)NC(=O)[C@H](CCC(=O)O)NC(=O)[C@H](CC(C)C)NC(=O)[C@H](Cc1ccc(O)cc1)NC(=O)[C@H](CO)NC(=O)[C@H](CO)NC(=O)[C@@H](NC(=O)[C@H](CC(=O)O)NC(=O)[C@H](CO)NC(=O)[C@@H](NC(=O)[C@H](Cc1ccccc1)NC(=O)[C@@H](NC(=O)CNC(=O)[C@H](CCC(=O)O)NC(=O)[C@H](C)NC(=O)CCc1c[nH]cn1)[C@@H](C)O)[C@@H](C)O)C(C)C)C(=O)N[C@@H](C)C(=O)N[C@@H](Cc1c[nH]c2ccccc12)C(=O)N[C@@H](CC(C)C)C(=O)N[C@H](C(=O)N[C@@H](CCCNC(=N)N)C(=O)NCC(=O)N[C@@H](CCCNC(=N)N)C(=O)N[C@@H](CCCCNC(=O)COCCOCCNC(=O)COCCOCCNC(=O)CC[C@H](NC(=O)CCCCCCCCCCCCCCCCC(=O)O)C(=O)O)C(=O)O)C(C)C | – | rat, plasma | subcutaneous, 20 nmol/kg | 13
Nc1ncn([C@H]2C[C@H](O)[C@@H](CO)O2)c(=O)n1 | – | male Wistar rat, plasma | intravenous, 21 µmol/kg | 2.43
